What was measured:
[1] = Antimetastatic activity against human HeLaB cells assessed as inhibition of cell motility at 25 uM after 24 hrs relative to control; format: functional; parameters: scale not given: the % may be the effect or the level left
Method in brief: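 HeLa B cervix carcinoma cells were exposed to 25 µM compound or to culture medium alone for 24 h in a wound-migration (cell motility) assay. Cells migrating into the wound area were scored, and motility was expressed as % of the medium-only control (100%).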

RPMI-8226 [2] = assay: Antitumor activity against human RPMI8226 cells assessed as cell viability at 50 uM after 24 hrs by MTT assay relative to control; format: functional; details: RPMI-8226, 24 h, read-out: Activity
Method in brief: (§1)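 RPMI 8226 peripheral blood myeloma cells were treated with 1, 50 or 100 µM compound (DMSO stock diluted into medium) for 24 h. Viability was measured by MTT reduction (SDI test), with solubilized formazan read at 570 nm. Results are % of medium-alone control, mean SD of at least three independent measurements.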

[3] = Cytotoxicity against human HSF cells assessed as cell viability at 1 uM after 24 hrs by MTT assay relative to control; format: cell-based; details: read-out: Activity
Method in brief: (§2)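 Primary skin fibroblasts were obtained by trypsinizing a healthy forearm skin fragment and grown in DMEM with 10% FBS, penicillin and streptomycin at 37 °C, 5% CO2. Cells were plated at 1 × 10⁵ per well to confluence, then exposed for 24 h to 1, 50 or 100 µM compound diluted from DMSO. MTT viability was read at 570 nm as % of medium control, mean SD of at least three independent measurements.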

RPMI-8226 [4] = assay: Antitumor activity against human RPMI8226 cells assessed as cell viability at 1 uM after 24 hrs by MTT assay relative to control; format: functional; details: RPMI-8226, 24 h, read-out: Activity; method in brief: as §1
[5] = Cytotoxicity against human HSF cells assessed as cell viability at 50 uM after 24 hrs by MTT assay relative to control; format: cell-based; details: read-out: Activity; method in brief: as §2
[6] = Cytotoxicity against human HSF cells assessed as cell viability at 100 uM after 24 hrs by MTT assay relative to control; format: cell-based; details: read-out: Activity; method in brief: as §2
RPMI-8226 [7] = assay: Antitumor activity against human RPMI8226 cells assessed as cell viability at 100 uM after 24 hrs by MTT assay relative to control; format: functional; details: RPMI-8226, 24 h, read-out: Activity; method in brief: as §1

SMILES	Activity [1] [%]	viability at 50 µM (RPMI-8226 [2]) [%]	viability at 24 h, 1 µM [3] [%]	viability at 1 µM (RPMI-8226 [4]) [%]	viability at 24 h, 50 µM [5] [%]	viability at 24 h, 100 µM [6] [%]	viability at 100 µM (RPMI-8226 [7]) [%]
O=c1c(-c2ccccc2)nnc2n1CCN2c1ccccc1Cl	59	103	108	103	104	104	101
COc1ccc(N2CCn3c2nnc(-c2ccccc2)c3=O)cc1	59	57	88	106	64	73	43
O=c1c(-c2ccccc2)nnc2n1CCN2c1cc(Cl)ccc1Cl	103	43	87	109	31	17	41
O=c1c(-c2ccccc2)nnc2n1CCN2c1cccc(Cl)c1	52	70	108	105	85	88	60
O=c1c(-c2ccccc2)nnc2n1CCN2c1ccc(Cl)cc1	50	56	104	101	96	102	39
O=c1c(-c2ccccc2)nnc2n1CCN2c1ccc(Cl)c(Cl)c1	90	69	93	108	48	47	58
Cc1cccc(N2CCn3c2nnc(-c2ccccc2)c3=O)c1	68	79	100	107	94	88	71

— ChEMBL document CHEMBL1155302, “Crystal structure, antitumour and antimetastatic activities of disubstituted fused 1,2,4-triazinones” (Bioorg Med Chem Lett, 2009)
